These results are taken from ChEMBL document CHEMBL4190259, “Constituents of Polygala flavescens ssp. flavescens and Their Activity as Inhibitors of Human Lactate Dehydrogenase” (J Nat Prod, 2017).

This test deals with L-lactate dehydrogenase A chain (Homo sapiens, UniProt P00338). Briefly: Inhibition of human liver LDH5 using pyruvate as substrate and NADH as cofactor measured after 15 mins by fluorescence assay. The procedure, abridged:
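Purified human LDH isoform 5, forward reaction (pyruvate to lactate) in 100 mM phosphate buffer pH 7.4 with 200 μM pyruvate and 40 μM NADH. Seven concentrations from 500 to 0.7 μM, each in duplicate, DMSO not above 4%. NADH consumption read by fluorescence (ex 340, em 460 nm) after 15 min. Compound background fluorescence or quenching subtracted. IC50 from concentration–response curves.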

By IC50 is commonly meant the concentration at which inhibition is half-maximal.

`COc1cc(/C=C/C(=O)OC[C@H]2O[C@H](O[C@]3(CO)O[C@H](CO)[C@@H](O)[C@@H]3OC(=O)/C=C/c3cc(OC)c(O)c(OC)c3)[C@H](O)[C@@H](O)[C@@H]2O)cc(OC)c1O` had an IC50 of 90.4 µM.
With `CC(=O)OC[C@H]1O[C@H](O[C@]2(CO)O[C@H](COC(=O)c3ccccc3)[C@@H](O)[C@@H]2O)[C@H](O)[C@@H](O[C@@H]2O[C@H](CO)[C@@H](O)[C@H](O)[C@H]2O)[C@@H]1O`, the IC50 was > 500 µM.
As for `COc1cc(/C=C/C(=O)OC[C@@]2(O)CO[C@@H](O[C@H]3[C@H](Oc4c(-c5ccc(O)c(O)c5)oc5cc(O)cc(O)c5c4=O)O[C@H](CO[C@@H]4O[C@@H](C)[C@H](O)[C@@H](O)[C@H]4O)[C@@H](O)[C@@H]3O)[C@@H]2O)ccc1O`, the figure is > 500 µM.
For `CC(=O)O[C@@H]1[C@H](O[C@@H]2OC[C@](O)(CO)[C@H]2O)[C@@H](O[C@@H]2O[C@@H](C)[C@H](O)[C@@H](O)[C@H]2O)[C@H](OC(=O)[C@]23CCC(C)(C)C[C@H]2C2=CC[C@@H]4[C@@]5(C)C[C@H](O)[C@H](O[C@@H]6O[C@H](CO)[C@@H](O)[C@H](O)[C@H]6O)[C@@](C)(C(=O)O)[C@@H]5CC[C@@]4(C)[C@]2(C)CC3)O[C@H]1C`, the IC50 is > 500 µM.
As for `C[C@@H]1O[C@@H](OC[C@H]2O[C@@H](Oc3c(-c4ccc(O)c(O)c4)oc4cc(O)cc(O)c4c3=O)[C@H](O[C@@H]3OC[C@](O)(COC(=O)/C=C/c4ccc(O)cc4)[C@H]3O)[C@@H](O)[C@@H]2O)[C@H](O)[C@H](O)[C@H]1O`, the figure is > 500 µM; as for `O=C(OC[C@H]1O[C@@](CO)(O[C@H]2O[C@H](CO)[C@@H](O)[C@H](O[C@@H]3O[C@H](CO)[C@@H](O)[C@H](O)[C@H]3O)[C@H]2O)[C@@H](O)[C@@H]1O)c1ccccc1`, > 500 µM.
As to `COc1cc(/C=C/C(=O)OC[C@@]2(O)CO[C@@H](O[C@H]3[C@H](Oc4c(-c5ccc(O)c(O)c5)oc5cc(O)cc(O)c5c4=O)O[C@H](CO[C@@H]4O[C@@H](C)[C@H](O)[C@@H](O)[C@H]4O)[C@@H](O)[C@@H]3O)[C@@H]2O)cc(OC)c1O`, the concentration for half-maximal inhibition (IC50) is > 500 µM.
As for `C[C@@H]1O[C@@H](OC[C@H]2O[C@@H](Oc3c(-c4ccc(O)c(O)c4)oc4cc(O)cc(O)c4c3=O)[C@H](O[C@@H]3OC[C@](O)(CO)[C@H]3O)[C@@H](O)[C@@H]2O)[C@H](O)[C@H](O)[C@H]1O`, the figure is > 500 µM; as for `C[C@@H]1O[C@@H](OC[C@H]2O[C@@H](Oc3c(-c4ccc(O)c(O)c4)oc4cc(O)cc(O)c4c3=O)[C@H](O)[C@@H](O)[C@@H]2O)[C@H](O)[C@H](O)[C@H]1O` [RUTIN], > 500 µM.
The compound `COc1cc(/C=C/C(=O)OC[C@H]2O[C@H](O[C@]3(CO)O[C@H](CO)[C@@H](O)[C@@H]3OC(=O)/C=C/c3cc(OC)c(O)c(OC)c3)[C@H](O)[C@@H](O[C@@H]3O[C@H](CO)[C@@H](O)[C@H](O)[C@H]3O)[C@@H]2O)cc(OC)c1O` came in with an IC50 of 191 µM.
As to `C[C@@H]1O[C@@H](OC[C@H]2O[C@@H](Oc3c(-c4ccc(O)c(O)c4)oc4cc(O)cc(O)c4c3=O)[C@H](O[C@@H]3OC[C@](O)(COC(=O)c4ccccc4)[C@H]3O)[C@@H](O)[C@@H]2O)[C@H](O)[C@H](O)[C@H]1O`, the IC50 is > 500 µM.
